Bioassay records deposited in PubChem BioAssay by SRMLSC.
This is one part of a sample in which hits are shown more often than they occur.
HUVEC prolif 384: inhibitors of HUVEC proliferation, primary screen, cell-based, 384-well | CellTiter-Glo luminescence, 72 h; hits give low values | 86,000 tested, 1.1% active | viability, % at 10 µM (by protocol);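 active means viability at or below 30%; inactive means viability above 30%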;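 further: 100% = median luminescence of DMSO-only cell control wells on each plate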
HCT116 PTEN-null: growth suppression of PTEN-null HCT116, primary screen, cell-based, CellTiter-Glo; HCT116 PTEN-null viability, 60 h; hits give low values; viability, % at 10 µM; 140,000 tested, 1.2% active;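 active means viability at or below a set limit, 4 SD under the median of all tested compounds, cut at about 3.7% in these data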;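 further: PTEN knockout HCT116 line with beta catenin targeted HCT116 as companion control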
bCat KO growth: primary screen for growth suppressors in beta-catenin knockout HCT116 cells (colon tumor, human); HCT116 beta-catenin knockout viability, CellTiter-Glo, 60 h; hits give low values; 140,000 tested, 1.5% active; viability, % at 10 µM; AID 818, 2007;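 active means viability at or under a set limit, the compound median less 4 SD, cut at about 6% in these data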;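 further: 0% = Hyamine 1622 control at 20 µM and 100% = untreated cell control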
H69AR growth 86K: proliferation blockers of H69AR lung cancer cells, primary screen, cell-based, human, 86K library | H69AR lung tumor viability, ATP luminescence, 72 h; hits give low values | viability, % at 10 µM | 85,000 tested, 6% active | AID 598, 2007;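 active means viability at or below 40%; inactive means viability above 40%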;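 further: multidrug resistant small cell line overexpressing MRP-1 efflux transporter; 100% = mean luminescence of untreated control wells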
Lung fibro prol: antiproliferative effect on LL 47 fibroblasts – human, LL 47 cells, CellTiter-Glo luminescence, primary screen; viability, % at 10 µM; 85,000 tested, 1.1% active; LL 47 human lung fibroblast viability, ATP luminescence; hits give low values;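 active means viability at or below 50% in the single dose screen; inactive means viability above 50%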;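 further: compound exposure lasted 72 h before the ATP readout; 100% = median luminescence of untreated cell-only wells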
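Test system: LL 47 human lung fibroblasts / Quantity: 1,150 cells in each well / Medium: IMEM growth medium with 15% fetal bovine serum / Incubation: 72 h compound exposure at 37 °C after overnight plating / Detection: CellTiter-Glo luminescence measuring cellular ATP / Read-out: % viability versus median cells-only luminescence / Benchmarks: cell-only wells, no compound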
Active calls of the source: *; nt = not tested or not shown.

SMILES | HUVEC prolif 384 | HCT116 PTEN-null | bCat KO growth | H69AR growth 86K | Lung fibro prol
O=C(CC(O)(c1ccccc1)C(F)(F)C(F)F)c1cccs1 (stereo not drawn) | 89 | 89 | 97 | 99 | 93
COc1ccc(CNC(=O)C(c2ccncc2)N(C(=O)Cc2cccs2)c2ccccc2)cc1 (stereo not drawn) | nt | 101 | 83 | nt | nt
C1CCN(c2nc(N3CCCC3)nc(N3CCNCC3)n2)C1 | 90 | 51 | 62 | 6.0* | 86
COc1ccc(NS(=O)(=O)c2cc(NC(=O)c3cccc(OCc4c(C)noc4C)c3)ccc2OC)cc1 | nt | 70 | 79 | nt | nt
COc1ccc(/C=N/NC(=O)c2nc(Cl)c(Cl)c(N)c2Cl)cc1COc1ccccc1F | nt | 20 | 13 | nt | nt
Cc1c(C(=O)Nc2ccccc2)sc2nc[nH]c(=O)c12 | nt | 92 | 91 | nt | nt
CN(C)C(=O)CSc1cccc2cccnc12 | 72 | 6 | 4.3* | 0.6* | 40*
Cc1cc(C)c2c(c1)-c1c(ssc1=S)C(C)(C)N2C(=O)CSc1nncn1C | 67 | 63 | 64 | 13* | 74
CC1(C)Cc2ccccc2C(NNC(=O)c2ccccn2)=N1 | 85 | 6 | 9 | 30* | 46*
COc1cccc(-c2nc(NCCN3CCOCC3)c3ccccc3n2)c1O | 68 | 42 | 38 | 8.3* | 79
Cc1sc(NC(=O)c2cc(-c3ccc(Cl)cc3)nc3ccccc23)c(C(N)=O)c1C | nt | 1.0* | 3.9* | nt | nt
CCOc1ccccc1NC(=O)C(=O)/C=C(\O)c1cc(OC)ccc1OC | 71 | 86 | 77 | 8.4* | 81
CCOc1ccc(-c2nn3c(-c4ccccc4)nnc3s2)cc1 | 19* | 100 | 111 | 77 | 102
Cc1ccc2cc(CN(Cc3ccco3)C(=O)c3cccs3)c(=O)[nH]c2c1 | 61 | 13 | 12 | 21* | 54
CC(NC(=O)NC12CC3CC(CC(C3)C1)C2)C1CCCO1 (stereo not drawn) | 100 | 97 | 93 | 95 | 96
Cc1ccc(C=Nc2ccccc2C(N)=O)o1 | nt | 93 | 96 | nt | nt
FC(F)(F)c1ccc(N2CCOCC2)c(Nc2nc3ccccc3n3cnnc23)c1 | nt | 0.4* | 0.8* | nt | nt
CC(C)(C)c1ccc(O)c(/C=N\O)c1 | 95 | 81 | 82 | 25* | 87
C/C(=N\NC(=O)c1cccc(S(=O)(=O)Nc2ccccc2Cl)c1)c1ccc(-n2ccnc2)cc1 | nt | 83 | 90 | nt | nt
O=C(Nc1cccc(-c2nc3ccccc3[nH]2)c1)c1cccc(NC(=O)c2ccco2)c1 | 1.9* | 55 | 10 | 1.2* | 13*
O=C(Nc1c(Cl)cc(Cl)cc1C(=O)NCCN1CCOCC1)c1ccc(Cl)cc1Cl | 87 | 91 | 94 | 64 | 99
COc1ccc(-c2nc3c4c(ncn3n2)-c2ccccc2CC42CCCC2)cc1 | nt | 66 | 74 | nt | nt
Cc1ccc(-n2c(C)c3c(C)nnc(C)c3c2C)cc1C | 102 | 8 | 4.0* | 32* | 93
Cc1ccnc(SCc2cc(=O)c(OC(=O)c3ccc(Cl)c([N+](=O)[O-])c3)co2)n1 | nt | 102 | 101 | nt | nt
O=C(c1ccc(F)cc1F)N1CCN(c2ncccn2)CC1 | 93 | 102 | 110 | 100 | 104
SMILES | HUVEC prolif 384 | HCT116 PTEN-null | bCat KO growth | H69AR growth 86K | Lung fibro prol
CCc1c(C)c(C#N)c2nc3ccccc3n2c1NCc1ccco1 | 85 | 77 | 83 | 36* | 92
Cc1cc2c(c(=O)n1Cc1cccnc1)C(Cc1ccccc1)C(C#N)=C(N)O2 (stereo not drawn) | 87 | 106 | 99 | 86 | 100
Cc1ccccc1Nc1nc(N)nc(COC(=O)c2cccc(S(=O)(=O)N(C)C)c2)n1 | nt | 83 | 88 | nt | nt
CC(C)(C)c1ccc(CN2C3=NCCCN3c3ccccc32)cc1 | 61 | 2.9* | 3.9* | 15* | 76
CCOC(=O)Cc1c(C)nc2c(C#N)c[nH]n2c1=O | 98 | 102 | 116 | 98 | 96
Cc1cccc(OCC(=O)Nc2cc(C)c(C)cc2O)c1 | 89 | 100 | 89 | 84 | 105
O=C(c1ccc(Cn2cc(Cl)cn2)cc1)N1CCN(c2ccccc2)CC1 | 99 | 89 | 84 | 69 | 100
COc1cc(NC(=O)Nc2cccc(Cl)c2)c(OC)cc1NC(=O)CN1CCCCC1 | 12* | 26 | 33 | 7.8* | 103
COc1ccc(C2c3ccc4ccccc4c3Oc3ncn4nc(Cc5ccccc5)nc4c32)cc1OC (stereo not drawn) | nt | 71 | 84 | nt | nt
O=C(CCn1cnc2ccccc2c1=O)Nc1nc(-c2ccc(Br)cc2)cs1 | nt | 83 | 85 | nt | nt
Cn1c(=O)cc(OCC(=O)NCCCN2CCN(c3cccc(Cl)c3)CC2)c2ccccc21 | 75 | 16 | 13 | 49 | 82
Cc1noc(C)c1C(=O)N1CCc2ccccc21 | 97 | 108 | 113 | 90 | 95
CCc1ccc2oc(=O)cc(CN3CCN(c4ccc(F)cc4)CC3)c2c1 | 40 | 76 | 78 | 37* | 26*
O=C(N/N=C/c1cn(-c2ccccc2)nc1-c1cc2ccccc2o1)c1ccncc1 | nt | 10 | 17 | nt | nt
COc1ccc(CCn2c(N)c(C(=O)NCc3ccco3)c3nc4ccccc4nc32)cc1 | nt | 33 | 40 | nt | nt
Cc1nc2c3ccccc3nc(SCC(=O)c3ccc(Cl)cc3)n2n1 | nt | 62 | 66 | nt | nt
C=CCn1nc([N+](=O)[O-])nc1Sc1cccc2cccnc12 | nt | 1.8* | 2.1* | nt | nt
O=C(Nc1ccc2oc(-c3ccc(Cl)c(Cl)c3)nc2c1)c1ncn[nH]1 | nt | 0.9* | 1.0* | nt | nt
Cc1cc(C)c2c(N)c3ccccc3nc2n1 | nt | 3.2* | 2.9* | nt | nt
COc1ccc(OCc2nc(N)nc(Nc3ccccc3)n2)cc1 | 120 | 98 | 94 | 90 | 93
O=C(Nc1ccc(OCC(F)(F)C(F)F)c(C(F)(F)F)c1)c1ccccc1O | nt | 5 | 5.2* | nt | nt
Cc1cccc(/C=c2\s/c(=C\C(=O)C(C)(C)C)[nH]c2=O)c1 | 61 | 26 | 29 | 6.8* | 74
O=C(Nc1ccncc1)C1CCCN(S(=O)(=O)c2cccc3cccnc23)C1 (stereo not drawn) | 67 | 23 | 23 | 24* | 57
O=C(Nc1nnc(-c2cccs2)o1)c1cccc(C(F)(F)F)c1 | 39 | 8 | 13 | 23* | 69
Cc1ccc(NC(=O)/C=C/c2ccc([N+](=O)[O-])s2)c(C)c1 | nt | 1.1* | 2.6* | nt | nt
O=C(Nc1ccccc1)c1cc(Cl)nc2ccccc12 | nt | 91 | 85 | nt | nt
Clc1ccc(N2CCN(c3ncnc4c3oc3ccccc34)CC2)cc1 | 27* | nt | nt | 65 | 117
COc1ccccc1NS(=O)(=O)c1cc(NC(=O)CNC(=O)c2cc(C)cc(C)c2)ccc1C | nt | 75 | 74 | nt | nt
CCOC(=O)CNC(=O)c1ccccc1 | 106 | 97 | 93 | 98 | 99
